ChEMBL document CHEMBL2157917, “Targeting conserved water molecules: design of 4-aryl-5-cyanopyrrolo[2,3-d]pyrimidine Hsp90 inhibitors using fragment-based screening and structure-based optimization” (Bioorg Med Chem, 2012)
“And” between values parts separate entries of the source, which are not always exact repeats. Equal values may be shown once.

Legend:
BT-474 = test: Antiproliferative activity against human BT474 cells after 4 days by SRB method; format: functional; details: BT-474, 96 h
[1] = target: Heat shock protein HSP 90-beta (Homo sapiens, UniProt P08238); test: Inhibition of fluorescently labeled VER51001 binding to full length human HSP90beta after 30 mins by fluorescence polarization assay
MDA-MB-468 = test: Antiproliferative activity against human MDA-MB-468 cells after 4 days by SRB method; format: functional; details: MDA-MB-468, 96 h
HCT-116 = test: Antiproliferative activity against human HCT116 cells after 4 days by SRB method; format: functional; details: HCT-116, 96 h
[2] = AUC (0 to 2 hrs ) in Balb-C mouse plasma at 5 mg/kg, po; format: ADME, organism-based; set-up: time < 2 hr, dose 5 mg/kg, route oral
[3] = Cmax in Balb-C mouse plasma at 5 mg/kg, po; format: ADME, organism-based; set-up: dose 5 mg/kg, route oral
[4] = target: T1, Voltage-gated inwardly rectifying potassium channel KCNH2 (Homo sapiens, UniProt Q12809); test: Displacement of [3H]-dofetilide from human ERG
UGT [5] = test: Intrinsic clearance in human liver microsomes assessed as UGT-mediated glucuronidation extraction ratio after 30 mins by LC-MS/MS analysis; format: ADME, Microsome; details: read-out: ERH
UGT [6] = test: Intrinsic clearance in human liver microsomes assessed as UGT-mediated glucuronidation after 30 mins by LC-MS/MS analysis; format: ADME, Microsome; details: read-out: CLH
[7] = Cmax in Balb-C mouse kidney at 5 mg/kg, po; format: ADME, organism-based; set-up: dose 5 mg/kg, route oral
[8] = Ratio of drug level in kidney to plasma of Balb-C mouse at 5 mg/kg, po; format: ADME, organism-based; set-up: dose 5 mg/kg, route oral
[9] = Tmax in Balb-C mouse plasma at 5 mg/kg, po; format: ADME, organism-based; set-up: dose 5 mg/kg, route oral
[10] = Tmax in Balb-C mouse kidney at 5 mg/kg, po; format: ADME, organism-based; set-up: dose 5 mg/kg, route oral
[11] = target: T1, Voltage-gated inwardly rectifying potassium channel KCNH2; test: Inhibition of human ERG expressed in HEK293 cells by voltage-clamp method; format: cell-based
[12] = AUC (0 to 2 hrs ) in Balb-C mouse kidney at 5 mg/kg, po; format: ADME, organism-based; set-up: time < 2 hr, dose 5 mg/kg, route oral
[13] = AUC (0 to infinity) in Balb-C mouse plasma at 5 mg/kg, po; format: ADME, organism-based; set-up: time infinity, dose 5 mg/kg, route oral
[14] = Half life in Balb-C mouse plasma at 5 mg/kg, po; format: ADME, organism-based; set-up: dose 5 mg/kg, route oral
[15] = Cmax in Balb-C mouse muscle at 5 mg/kg, po; format: ADME, organism-based, Muscle tissue; set-up: dose 5 mg/kg, route oral
[16] = Half life in Balb-C mouse muscle at 5 mg/kg, po; format: ADME, organism-based, Muscle tissue; set-up: dose 5 mg/kg, route oral
[17] = Half life in Balb-C mouse kidney at 5 mg/kg, po; format: ADME, organism-based; set-up: dose 5 mg/kg, route oral
[18] = AUC (0 to infinity) in Balb-C mouse kidney at 5 mg/kg, po; format: ADME, organism-based; set-up: time infinity, dose 5 mg/kg, route oral
[19] = Binding affinity to HSP90 after 30 mins by ITC assay
Method in brief: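 Isothermal titration calorimetry at 25 °C with stirring at 1000 rpm. Ligands came from a 20 mM DMSO stock and were run in dialysis buffer with 1% DMSO. Ligand 10 µM in the cell, protein 100–200 µM in the syringe, 8–16 injections at 300 s spacing. One-site fit.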

[20] = AUC (0 to infinity) in Balb-C mouse muscle at 5 mg/kg, po; format: ADME, organism-based, Muscle tissue; set-up: time infinity, dose 5 mg/kg, route oral
[21] = Tmax in Balb-C mouse muscle at 5 mg/kg, po; format: ADME, organism-based, Muscle tissue; set-up: dose 5 mg/kg, route oral
[22] = Ratio of drug level in muscle to plasma of Balb-C mouse at 5 mg/kg, po; format: ADME, organism-based; set-up: dose 5 mg/kg, route oral
[23] = Binding affinity to hexa His-tagged HSP90 (9-236 aminoacids) by SPR assay
Method in brief: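 NTA chip charged with 0.5 mM Ni2+, then 100 nM His-tagged HSP90 captured to about 1500 RU. Running buffer 10 mM HEPES pH 7.4, 150 mM NaCl, EDTA, 0.05% Tween-20, 1% DMSO. Surface was reloaded for each concentration. Double-referenced sensorgrams were fitted globally to a single-step kinetic model.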

T1 sequence (Q12809 whole entry): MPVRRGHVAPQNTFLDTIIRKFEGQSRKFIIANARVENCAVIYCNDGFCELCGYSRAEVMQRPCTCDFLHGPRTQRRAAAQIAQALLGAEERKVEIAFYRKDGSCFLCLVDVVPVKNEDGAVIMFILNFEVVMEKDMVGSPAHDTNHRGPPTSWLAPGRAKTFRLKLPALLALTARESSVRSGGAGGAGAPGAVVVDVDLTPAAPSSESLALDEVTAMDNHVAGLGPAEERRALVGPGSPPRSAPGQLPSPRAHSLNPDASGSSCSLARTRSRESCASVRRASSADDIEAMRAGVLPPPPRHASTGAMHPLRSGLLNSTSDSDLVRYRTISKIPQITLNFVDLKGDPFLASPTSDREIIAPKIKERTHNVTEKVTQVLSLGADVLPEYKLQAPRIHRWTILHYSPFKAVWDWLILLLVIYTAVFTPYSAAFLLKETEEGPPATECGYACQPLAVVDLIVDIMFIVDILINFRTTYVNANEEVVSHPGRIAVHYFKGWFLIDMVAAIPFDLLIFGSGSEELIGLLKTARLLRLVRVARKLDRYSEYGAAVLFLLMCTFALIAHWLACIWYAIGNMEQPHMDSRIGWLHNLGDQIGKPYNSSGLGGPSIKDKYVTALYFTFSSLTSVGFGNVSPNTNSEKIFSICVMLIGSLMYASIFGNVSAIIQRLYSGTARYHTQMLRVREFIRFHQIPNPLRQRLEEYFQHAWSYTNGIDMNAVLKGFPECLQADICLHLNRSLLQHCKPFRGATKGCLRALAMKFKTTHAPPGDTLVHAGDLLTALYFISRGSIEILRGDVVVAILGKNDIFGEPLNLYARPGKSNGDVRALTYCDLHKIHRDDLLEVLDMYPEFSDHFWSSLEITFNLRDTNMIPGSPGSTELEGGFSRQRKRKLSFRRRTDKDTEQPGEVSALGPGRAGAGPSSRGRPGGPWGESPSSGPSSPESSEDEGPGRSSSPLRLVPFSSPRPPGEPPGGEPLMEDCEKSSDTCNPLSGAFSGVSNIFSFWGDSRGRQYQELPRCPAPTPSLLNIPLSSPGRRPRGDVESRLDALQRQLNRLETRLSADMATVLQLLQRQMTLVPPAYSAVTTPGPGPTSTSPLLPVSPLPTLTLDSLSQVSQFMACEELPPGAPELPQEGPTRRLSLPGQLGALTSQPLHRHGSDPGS
Heat shock protein HSP 90-beta, sequence (P08238 whole entry): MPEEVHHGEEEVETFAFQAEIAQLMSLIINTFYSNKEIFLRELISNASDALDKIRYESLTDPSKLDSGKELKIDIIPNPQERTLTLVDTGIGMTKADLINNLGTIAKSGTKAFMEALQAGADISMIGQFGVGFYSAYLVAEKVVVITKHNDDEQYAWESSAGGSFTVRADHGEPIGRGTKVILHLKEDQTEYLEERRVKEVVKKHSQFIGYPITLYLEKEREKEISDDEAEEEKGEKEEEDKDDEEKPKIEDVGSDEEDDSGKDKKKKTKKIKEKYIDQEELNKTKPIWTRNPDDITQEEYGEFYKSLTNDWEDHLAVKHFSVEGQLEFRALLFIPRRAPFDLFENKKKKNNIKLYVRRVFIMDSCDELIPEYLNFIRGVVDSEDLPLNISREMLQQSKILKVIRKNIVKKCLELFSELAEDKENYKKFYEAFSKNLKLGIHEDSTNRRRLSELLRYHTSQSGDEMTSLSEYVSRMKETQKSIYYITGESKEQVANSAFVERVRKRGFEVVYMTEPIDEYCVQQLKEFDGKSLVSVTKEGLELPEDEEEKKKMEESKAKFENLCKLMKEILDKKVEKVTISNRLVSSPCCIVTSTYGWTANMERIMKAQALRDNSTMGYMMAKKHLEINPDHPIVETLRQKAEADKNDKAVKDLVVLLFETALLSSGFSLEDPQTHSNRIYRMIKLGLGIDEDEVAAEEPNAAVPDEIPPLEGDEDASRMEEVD

Row | Compound | GI50 (BT-474) | Ki [1] | GI50 (MDA-MB-468) | GI50 (HCT-116) | other results
1 | CCN(CC)CCOc1nc(-c2cc(OC)c(Cl)cc2Cl)c2c(C#N)c[nH]c2n1 | 2010 nM | 62 nM | – | – | –
2 | COc1cc(Cl)c(-c2nc(SCC(=O)N3CCC3)nc3[nH]cc(C#N)c23)cc1OC | 31 nM | < 1 nM | 35 nM | 28 nM | –
3 | CNC(=O)CSc1nc(-c2cc(OC)c(OC)cc2Cl)c2c(C#N)c[nH]c2n1 | 56 nM | < 1 nM | 33 nM | 42 nM | –
4 | COc1cc(Cl)c(-c2nc(SCC(=O)N(C)C)nc3[nH]cc(C#N)c23)cc1O | 20 nM | < 1 nM | 23 nM | 131 nM | AUC(0-t) at 2 h [2]: 16 ng·h/mL; Cmax [3]: 25 nM and 11 ng/mL; IC50 [4]: > 30000 nM; hepatic extraction ratio at 0.5 h (UGT [5]): 0.8; microsomal CLint (UGT [6]): 73 µL/min/mg; Cmax [7]: 31 ng/mL and 72 nM; Kp [8]: 2.6; Tmax [9]: 15 min; Tmax [10]: 30 min; IC50 [11]: > 30000 nM; AUC(0-t) at 2 h [12]: 41 ng·h/mL
5 | COc1cc(Cl)c(-c2nc(SCC(=O)N(C)C)nc3[nH]cc(C#N)c23)cc1OC | 34 nM | < 1 nM | 30 nM | 32 nM | Cmax [3]: 553 nM and 239 ng/mL; AUC(0-inf) [13]: 297 ng·h/mL; half-life [14]: 84 min; IC50 [4]: > 30000 nM; Cmax [15]: 158 nM and 68 ng/mL; half-life [16]: 144 min; half-life [17]: 72 min; AUC(0-inf) [18]: 6920 ng·h/mL; microsomal CLint (UGT [6]): 4 µL/min/mg; Kd [19]: < 3 nM; AUC(0-inf) [20]: 231 ng·h/mL; Cmax [7]: 12.5 µM and 5390 ng/mL; Kp [8]: 23.3; Tmax [9]: 15 min; Tmax [10]: 15 min; Tmax [21]: 15 min; IC50 [11]: > 30000 nM; Kp [22]: 0.8
6 | CCN(CC)CCOc1cc(-c2nc(SCC(=O)NC)nc3[nH]cc(C#N)c23)c(Cl)cc1Cl | 78 nM | 8 nM | – | – | IC50 [4]: 3140 nM; IC50 [11]: 17800 nM
7 | CCN(CC)CCSc1nc(-c2cc(OC)c(C#N)cc2Cl)c2c(C#N)c[nH]c2n1 | 80 nM | < 1 nM | – | – | –
8 | COc1cc(Cl)c(-c2nc(SC(C)C)nc3[nH]cc(C#N)c23)cc1OCCN1CCC(F)(F)C1 | 388 nM | 172 nM | – | – | –
9 | COc1cc(Cl)c(-c2nc(SCC(=O)NC3CC3)nc3[nH]cc(C#N)c23)cc1OC | 69 nM | < 1 nM | 62 nM | 60 nM | –
10 | COc1cc(Cl)c(-c2nc(SCC(=O)NC3CC3)nc3[nH]cc(C#N)c23)cc1O | 102 nM | < 1 nM | 236 nM | 1160 nM | –
11 | CCOc1cc(-c2nc(SCC(=O)NC3CC3)nc3[nH]cc(C#N)c23)c(Cl)cc1OC | 25 nM | < 1 nM | 23 nM | 20 nM | –
12 | COc1cc(Cl)c(-c2nc(SCC(=O)NC(C)C)nc3[nH]cc(C#N)c23)cc1O | 161 nM | 3 nM | 178 nM | 238 nM | –
13 | CCNC(=O)CSc1nc(-c2cc(OC)c(OC)cc2Cl)c2c(C#N)c[nH]c2n1 | 141 nM | 2 nM | 59 nM | 42 nM | –
14 | CCNC(=O)CSc1nc(-c2cc(OCC)c(OC)cc2Cl)c2c(C#N)c[nH]c2n1 | 44 nM | < 1 nM | 64 nM | 40 nM | –
15 | COc1cc(Cl)c(-c2nc(SCC(=O)NC(C)(C)C)nc3[nH]cc(C#N)c23)cc1O | 128 nM | < 1 nM | 152 nM | 117 nM | –
16 | COc1cc(Cl)c(-c2nc(SCC(=O)NC(C)(C)C)nc3[nH]cc(C#N)c23)cc1OC | 121 nM | < 1 nM | 84 nM | 50 nM | –
17 | CCOc1cc(-c2nc(SCC(=O)NC(C)C)nc3[nH]cc(C#N)c23)c(Cl)cc1OC | 84 nM | < 1 nM | 77 nM | 65 nM | –
18 | COc1cc(Cl)c(-c2nc(SCC(=O)NC(C)C)nc3[nH]cc(C#N)c23)cc1OC | 81 nM | < 1 nM | 102 nM | 81 nM | –
19 | COc1cc(Cl)c(-c2nc(SCC(=O)NCCF)nc3[nH]cc(C#N)c23)cc1OC | 136 nM | 5 nM | 178 nM | 98 nM | –
20 | COc1cc(Cl)c(-c2nc(SCC(=O)NCCF)nc3[nH]cc(C#N)c23)cc1O | 85 nM | 2 nM | 183 nM | 728 nM | –
21 | COc1cc(Cl)c(-c2nc(SCC(=O)NCC(F)(F)F)nc3[nH]cc(C#N)c23)cc1OC | 45 nM | < 1 nM | 124 nM | 153 nM | –
22 | COc1cc(Cl)c(-c2nc(SCC(=O)N3CCC3)nc3[nH]cc(C#N)c23)cc1O | 21 nM | < 1 nM | 28 nM | 172 nM | –
23 | CSc1nc(-c2ccc(C#N)cc2)c2cc[nH]c2n1 | – | > 200000 nM | – | – | Kd [23]: > 100000 nM
